This passage reports cytotoxicity results from ChEMBL document CHEMBL4513216, “Probing the Open Global Health Chemical Diversity Library for Multistage-Active Starting Points for Next-Generation Antimalarials” (ACS Infect Dis, 2020).

A short description of this data set: Toxicity liver stage against HepG2, at 10uM. Set-up: test concentration 10 uM, cell line HepG2-A16-CD81EGFP. Conditions: human, HepG2-A16-CD81EGFP cells; read-out: INHIBITION
The data set is classed as cell-based. The gist of the method: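 Uninfected HepG2-A16-CD81EGFP cells, 3 × 10^3 per well, 1536-well, plated on prespotted compound at 10 μM final, parasite-free screening media added to match infected plates; puromycin 10 μM positive, DMSO 0.5% negative; run in parallel with 48 h PbLuc assay at 37 °C, 5% CO2; viability by CellTiter-Glo luminescence, normalized to controls.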
Turning to `Cc1cc(C2CCCN2Cc2nc3c(cnn3C)c(=O)[nH]2)on1` (stereo not given), the cytotoxicity at 10 µM is -10.7%. With `O=C(CCc1ccc(F)cc1)NS(=O)(=O)c1ccc2c(c1)OCCCO2`, the cytotoxicity at 10 µM amounted to 4.4%. For `COc1ccc(-c2n[nH]cc2CN(C)CCc2scnc2C)c(F)c1`, the cytotoxicity at 10 µM stood at 3.06%. Consider `Cc1ncoc1C(=O)N1C[C@H]2CCC[C@@]2(COCC2CCOCC2)C1`, for which the cytotoxicity at 10 µM is 0.23%. The same measure for `CCCNC(=O)C1CCN(CC(O)c2ccc(C(F)(F)F)cc2)CC1` (stereo not given): 2.68%. For the molecule `Cn1c(Cn2cccn2)nnc1C1CCN(Cc2cccnc2N)CC1`, the cytotoxicity at 10 µM was -9.12%. For `O=C(c1cscn1)N1CC[C@@H]2[C@@H]1CCN2c1ccccn1` the value was 5.95%.

Regarding `CCc1nnc(CNC2CCc3nc(C(C)C)nn3C2)o1` (stereo not given), the cytotoxicity at 10 µM was -20.6%. Turning to `Cc1n[nH]c(CN2CCN(Cc3ccccc3)[C@@H]3CS(=O)(=O)C[C@@H]32)n1`, the cytotoxicity at 10 µM was -7.42%. With `Cc1ccc2[nH]nc(C(=O)NCC3CCN(Cc4c[nH]cn4)C3)c2c1` (stereo not given), the cytotoxicity at 10 µM was -15.1%. Take `COCCC(=O)N1CCCC(c2noc3nc(C)cc(C(F)(F)F)c23)C1` (stereo not given): the cytotoxicity at 10 µM was -19.9%. Turning to `Cc1ncc(CN2CCCC2c2ccc(C(=O)NCc3ccoc3)s2)s1` (stereo not given), the cytotoxicity at 10 µM is -1.06%. Regarding `COc1ccccc1C(=O)N(Cc1nc(C)cs1)CC1CCCO1` (stereo not given), the cytotoxicity at 10 µM came out at 0.136%. Take `CC1(C)OC(=O)N(CCCOc2ccc(F)cc2)C1=O`: the cytotoxicity at 10 µM amounted to 0.17%. For `Cc1cc(C)n(CC2CCCN2C(=O)c2ccc(C(N)=O)cn2)n1` (stereo not given) the value was -3.87%.

Take `CCN1CCC(N2CCN(C)C3(CCC(=O)N(CCOC)CC3)C2)CC1` (stereo not given): the cytotoxicity at 10 µM was -0.724%. Consider `COc1cccc2c1OCC(Cc1cc(C(N)=O)ccn1)C2` (stereo not given), for which the cytotoxicity at 10 µM came to 5.83%.

Regarding `Cc1ccc(-c2ccnc(N3CCC4(CC3)CNC(=O)O4)n2)c(C)n1`, the cytotoxicity at 10 µM was -6.93%.

`NC(=O)c1ccccc1-n1cc(-c2cccc(C(=O)O)c2)cn1`: the cytotoxicity at 10 µM is -5.65%. For the molecule `COCC(=O)N1CC[C@@H]2CN(Cc3cccnc3)S(=O)(=O)[C@@H]2CC1`, the cytotoxicity at 10 µM was -113%.

Consider `COC(=O)C(c1cc(F)ccc1F)N(C)C(=O)c1csnn1` (stereo not given), for which the cytotoxicity at 10 µM was determined as 0.144%.

Consider `O=C(c1cnccn1)N1CCc2ncc(CN3CCOCC3)n2CC1`, for which the cytotoxicity at 10 µM was -77%. As to `CS(=O)(=O)N1CC2(CCN(Cc3ccccn3)C2)Cc2ccccc21` (stereo not given), the cytotoxicity at 10 µM was 8.08%. With `N#Cc1ccc(F)c(CN2CCCC2Cn2cccn2)c1` (stereo not given), the cytotoxicity at 10 µM is -7.69%.

Take `CC(=O)N1CCN(CCNC(=O)c2nc3ccccc3c(=O)[nH]2)CC1`: the cytotoxicity at 10 µM amounted to 6.45%. As to `COCCN1CCCC2(CCN(c3nccnc3N(C)C)C2)C1=O` (stereo not given), the cytotoxicity at 10 µM was -0.525%. `COc1cc2cc(C(=O)NC(C)C(=O)O)n(C)c2c(OC)c1OC` (stereo not given): the cytotoxicity at 10 µM was -162%. With `Cn1ncc2c1C(COCC1CC1)N(C(=O)c1ccncn1)CC2` (stereo not given), the cytotoxicity at 10 µM is -132%. For the molecule `COCCN(Cc1ccoc1)C(=O)c1ccccn1`, the cytotoxicity at 10 µM was 9.24%. For the molecule `CCc1cnc(N2CCC3(CCN(CC)C3=O)CC2)nc1`, the cytotoxicity at 10 µM was 1.61%. As for `COc1c(CNCCNC(=O)Cc2ccc(F)cc2)c(C)nn1C`, the cytotoxicity at 10 µM was -3.09%. The same measure for `CCc1ccccc1NC(=O)c1cnn(C)c1C`: -2.52%; for `COCCC(=O)N1CCC(c2cc(O)n(C)n2)C1` (stereo not given): -23.1%. Consider `Cc1ccc([C@]2(O)CC[C@H]3CN(Cc4cccnc4)C[C@H]32)nc1`, for which the cytotoxicity at 10 µM is -12.6%. As to `Cn1cccc1C(=O)N1CCCN(CCCc2ccccc2)CC1`, the cytotoxicity at 10 µM is -16.4%. `CC(C)CNC(=O)CN(Cc1ccc(F)cc1)S(C)(=O)=O`: the cytotoxicity at 10 µM turned out to be 10.2%. As to `CCn1cc(CN2CCCN(C(=O)c3sccc3OC)CC2)cn1`, the cytotoxicity at 10 µM was -5.68%. On to `Cc1ccccc1N1CCN(C(=O)Cn2ccnc2)CC1=O`, for which the cytotoxicity at 10 µM is -1.86%.

For `O=C(C1CCC1)N1C[C@H]2CC[C@@H](C1)N(S(=O)(=O)c1ccccc1)C2`, the cytotoxicity at 10 µM was -10%. As to `CN(Cc1cccnc1)CC1(O)CCCN(CC(C)(C)C)C1=O` (stereo not given), the cytotoxicity at 10 µM worked out at 3.09%. For the molecule `CN1Cc2[nH]nc(COCC3CC3)c2C1`, the cytotoxicity at 10 µM was 18%. On to `Cc1ccc(CN2C[C@H]3OC(=O)N(Cc4ccccn4)[C@H]3C2)o1`, for which the cytotoxicity at 10 µM is 4.16%. `CCOc1ccc(-c2ccc3c(c2)OCO3)cc1C(N)=O`: the cytotoxicity at 10 µM was determined as 5.17%.

On to `Cc1nn(C)cc1-c1ccnc(N(C)Cc2ccoc2)n1`, for which the cytotoxicity at 10 µM was 23.8%.

For `CCn1c2c(ccc1=O)CC(N)CC2` (stereo not given), the cytotoxicity at 10 µM was -1.72%. Turning to `NC(=O)C1CCN(C(=O)CSC2CCCc3ccccc32)CC1` (stereo not given), the cytotoxicity at 10 µM turned out to be 1.4%. With `COc1ccc(OC)c(NC(=O)c2cc3c([nH]c2=O)CCCC3=O)c1`, the cytotoxicity at 10 µM was -0.607%.

For the molecule `COCc1cc(O)nc(C2CCCN(Cc3ccc(OC)cc3)C2)n1` (stereo not given), the cytotoxicity at 10 µM was -1.25%. The same measure for `O=C(NCCCn1ccccc1=O)c1cnc(-c2ccsc2)s1`: 0.956%; for `COCCCNC(=O)CN(C)C(=O)c1ccccc1O`: -7.04%. As to `Cc1cccc(CN2CCn3cc(CNC(=O)CC4CC4)nc3C2)n1`, the cytotoxicity at 10 µM is -73.2%. Regarding `CCOc1ncccc1NC(=O)c1cc(C)sc1C`, the cytotoxicity at 10 µM was -6.81%. For `COc1ccc(NC(=O)Cn2nc(C)c(C)cc2=O)cc1Cl` the value was -6.47%; for `O=C(c1ccoc1)N1CCn2cnc(COCC3CC3)c2C1`, -71.9%; for `CS(=O)(=O)NCC1CCCN(C(=O)Nc2cccnc2N2CCCC2)C1` (stereo not given), 3.85%. In the case of `Cc1nc(C)c(C(=O)N2CCCN(Cc3cnn(C)c3)CC2)s1`, the cytotoxicity at 10 µM was -9.58%. Turning to `O=C1CCc2cc(S(=O)(=O)NC(=O)c3ccc4c(c3)CCO4)ccc2N1`, the cytotoxicity at 10 µM is -17.7%. Consider `COc1ccc(C2=CCN(C(=O)C3CCC3)CC2)cc1`, for which the cytotoxicity at 10 µM was -13.1%. Turning to `CCc1nc(C)cn1C(=O)Nc1ccc(C)cc1`, the cytotoxicity at 10 µM was -1.64%. For `CN(Cc1ccccc1CN1CCCC1)C(=O)c1c[nH]c(=O)[nH]1` the value was -3.99%. As for `CC(C)(C)c1csc(CCNC(=O)C(c2ccccc2)n2cnnn2)n1` (stereo not given), the cytotoxicity at 10 µM is 6.53%. In the case of `NC(=O)CCCNC(=O)c1cc(Br)c2c(c1)OCCO2`, the cytotoxicity at 10 µM was 9.31%. For `O=C1OCCN1CC(=O)N1C[C@@H]2CC[C@H]1CN(C(=O)c1ccccc1)C2` the value was 5.46%; for `CC1=N[C@@]2(CC[C@@H]3CN(S(=O)(=O)N(C)C)C[C@@H]32)C(=O)N1CC(C)C`, 3.16%; for `CC(c1cc(F)ccc1F)N(C)Cc1nc2c(cnn2C)c(=O)[nH]1` (stereo not given), -7.8%. For the molecule `CNC(=O)C(c1cccc(Cl)c1)C(C)C` (stereo not given), the cytotoxicity at 10 µM was determined as 2.02%.

On to `N[C@H]1CN(C(=O)c2ccc(CO)cc2)C[C@@H]1C1CC1`, for which the cytotoxicity at 10 µM was 2.56%.

As for `O=C(c1ccc(F)c(F)c1)N1CCN2CCCC2C1` (stereo not given), the cytotoxicity at 10 µM was -7.09%. As to `Fc1ccccc1Sc1ccccc1CNC1=NCCN1`, the cytotoxicity at 10 µM turned out to be 12.5%. For the molecule `CC1(C)CC(N(Cc2cccnc2)Cc2cccc(F)c2)CC(C)(C)N1`, the cytotoxicity at 10 µM was -6.41%.
